Screening data deposited in PubChem by several laboratories.
M1 agonist – agonists of M1 muscarinic receptor. AID 626. CHO-M1 cells, Fluo-4 calcium fluorescence, agonist mode; stronger effect = higher value. 64,000 tested, 3% active. B-score at 10 µM;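 active means fluorescence rise, raw or as B-score row- and column-corrected plate score, outside the 99.7% band of its plate's samples, either direction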
mHtt clearance – compounds clearing mutant huntingtin protein; HeLa Exon1htt(103Q)mCFP, aggregate imaging; zero = plate's median compound well; inhibition, % at 1.5 µM; AID 853; 47,000 tested, 0.42% active;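 active means inhibition of aggregate fluorescence above about 70%, also judged a hit by eye on the cell image, limit read from the data, passing the limit was not always enough; inconclusive means no rule stated for this call; inactive means not judged a hit on image review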;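 further: cells exposed to compound for three days before fixation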
Jurkat viability – cytotoxic compounds reducing Jurkat cell viability; inhibition, % at 4 µM; 56,000 tested, 1.2% active; AID 463; Jurkat E6.1 viability, ATP luminescence, 48 h;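 active means inhibition above the mean inhibition of all tested compounds plus 3 SD, cut at about 28% in these data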
M1 antag – antagonists of rat M1 muscarinic receptor; P08482; CHO-M1 cells, Fluo-4 calcium, ACh EC80 antagonist mode; stronger effect = lower value; B-score at 10 µM; 64,000 tested, 3.4% active; AID 628;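 active means calcium fluorescence response, raw or row-and-column corrected B-score, differing from the plate sample mean either way at a set confidence level, mostly lower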
HEK293 NFkB inh – lowers PMA/ionomycin-induced NF-kB signal in HEK293 cells; inhibition, % at 3 µM; 62,000 tested, 0.21% active; HEK-293 NF-kB luciferase reporter, luminescence;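 active means inhibition above the mean of all tested compounds plus 3 SD, cut at about 40% in these data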;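 further: 0% = stimulated DMSO wells and 100% = 10 µM reference inhibitor 5653914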
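Timing: 1 h pretreatment, 16 h stimulation, 37 °C; system: HEK-293 cells with stable firefly luciferase reporter driven by four HIV NF-kB elements; doses: 3 µM once, 0.30% DMSO; measured by: luciferase luminescence; control set: DMSO and 10 µM reference inhibitor; repeats: single test; reagent: PMA plus ionomycin mix as NF-kB-activating stimulus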
D1 mod – allosterically modulates the human D1 dopamine receptor; P21728; HEK293 D1, CRE-luciferase, dopamine EC30 potentiation; actives deviate in either direction; B-score at 10 µM; 58,000 tested, 5.9% active; AID 641;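 active means luminescence count or its row- and column-corrected plate score outside the 99.7% band of the plate's sample wells, on either side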
M1 agonist conf – rat M1 muscarinic agonism, confirmation; AID 1488; shares compounds with M1 agonist; 1,700 tested, 19% active; CHO-M1 cells, Fluo-4 calcium fluorescence, agonist mode; actives lie on both sides; fluorescence change (max-min) at 10 µM;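 active means fluorescence change differs from the solvent-only DMSO control mean at a set confidence level in both duplicate runs; inconclusive means differs from solvent-only control mean in just one of two runs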;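 further: an EC20 dose of acetylcholine follows compound addition during the same imaging run; raw fluorescence intensity difference in instrument units with no normalization to controls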
M4 agonist ctr – activates rat M4 receptor in counter-screen for M1 agonists; shares compounds with M1 agonist; fluorescence change (max-min) at 10 µM; CHO M4/Gqi5 cells, Fluo-4 calcium fluorescence, agonist mode; actives lie on both sides; 1,700 tested, 9% active;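 active means fluorescence change differing from the plate's solvent-only control wells at 99.7% confidence in both duplicates, whether higher or lower; inconclusive means differs from solvent controls in only one of two duplicates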
Target sequence (P08485 whole entry, looked up): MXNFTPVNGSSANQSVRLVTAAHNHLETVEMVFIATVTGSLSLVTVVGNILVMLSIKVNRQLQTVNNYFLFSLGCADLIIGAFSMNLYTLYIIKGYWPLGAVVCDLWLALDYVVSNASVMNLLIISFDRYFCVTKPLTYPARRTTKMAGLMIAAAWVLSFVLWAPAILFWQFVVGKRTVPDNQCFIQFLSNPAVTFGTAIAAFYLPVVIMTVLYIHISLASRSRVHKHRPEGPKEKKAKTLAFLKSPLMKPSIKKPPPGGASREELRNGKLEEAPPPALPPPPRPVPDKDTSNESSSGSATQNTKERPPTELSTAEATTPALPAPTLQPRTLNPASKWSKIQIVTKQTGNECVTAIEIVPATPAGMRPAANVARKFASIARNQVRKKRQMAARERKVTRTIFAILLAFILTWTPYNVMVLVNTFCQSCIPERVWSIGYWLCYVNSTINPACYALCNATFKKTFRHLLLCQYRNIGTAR
Numbers without * were called inactive; ? = inconclusive; nt = no result shown. Hits are enriched below; roughly 9.5% of the tested compounds scored in any of these assays.

SMILES | M1 agonist | mHtt clearance | Jurkat viability | M1 antag | HEK293 NFkB inh | D1 mod | M1 agonist conf | M4 agonist ctr
CCC1Oc2ccc(C)cc2N(CC(=O)N2CCN(c3ccc(F)cc3)CC2)C1=O (centres undefined) | 2.3* | nt | 0 | 0.57 | 16 | -0.51 | -11 | ?
c1ccc2c(CCNc3ncnc4nc[nH]c34)c[nH]c2c1 | 3.9* | nt | 88* | -0.17 | 7 | -5.5* | -9.3 | -20
COc1cccc(C2=CC(c3ccc(N(C)C)cc3)n3ncnc3N2)c1 (centres undefined) | 2.2* | 0 | -1 | -0.32 | 4 | 1.4 | -5 | -40
COc1cccc(C2=CC(c3ccccc3)n3ncnc3N2)c1 (centres undefined) | 33* | 14 | nt | -0.3 | nt | nt | 159* | 148*
O=C(Nc1cccc(NC(=O)c2ccc(-c3ccc(Br)cc3)o2)c1)c1ccco1 | nt | 18 | nt | nt | nt | nt | nt | nt
CCOC(=O)C1CCN(S(=O)(=O)c2cccc(-c3cn4cccc(C)c4n3)c2)CC1 | 2.3* | nt | -3 | -3* | 7 | -0.0035 | -12 | -35
CCCn1nnnc1SCC(=O)NCc1ccc2c(c1)OCO2 | 3* | nt | 0 | -0.13 | 12 | 0.2 | -11 | -22
CC1(C)Cc2c(C#N)c(SCc3ccccc3)nc(N3CCOCC3)c2CO1 | -0.08 | 28 | -5 | 0.048 | 15 | 0.49 | nt | nt
Cc1cccc(NC(=O)c2cc(NC(=O)c3ccco3)ccc2Cl)n1 | 2.5* | 40 | 6 | -0.88 | 16 | -0.079 | 0.72 | -8
C=CCn1c(=O)/c(=C/c2cc(OC)c(OC)c(OC)c2)s/c1=C(/C#N)c1nc2ccccc2n1C | 77* | nt | nt | -0.84 | 8 | -0.078 | ? | 118
CC(=O)Oc1ccc2cc(-c3nc4ccccc4n3C)c(=O)oc2c1 | 5.8* | nt | -1 | 0.27 | -10 | -1 | 45 | 16
CC(C)NC(=O)c1ccccc1NC(=O)CN(c1ccc2c(c1)OCO2)S(C)(=O)=O | 2.8 | 40 | -3 | 1 | 3 | 0.96 | nt | nt
O=C(CSc1nnc(Cc2cccs2)n1C1CCCCC1)N1CCCc2ccccc21 | 3* | nt | 12 | -2.2* | 14 | -0.09 | -8.9 | -21
COc1ccc(CNC(=O)c2cc3c(C)nc4ccccc4c3o2)c(OC)c1 | 4.9* | nt | 60* | -1.6 | 17 | -4.1 | 1.1 | -2.5
O=C(NCC(c1cccnc1)N1CCN(c2ccc(F)cc2)CC1)c1cccc(Cl)c1 (centres undefined) | 5.8* | nt | 5 | -1.3 | 11 | -2 | ? | -51
O=C1c2cnc3nc(SCc4ccc(Cl)cc4)nn3c2CC2c3ccccc3CCN12 (centres undefined) | nt | 0 | nt | nt | nt | nt | nt | nt
Cc1c(NC(=O)CSC2=C(C#N)C(c3ccccc3F)CC(=O)N2)c(=O)n(-c2ccccc2)n1C (centres undefined) | 3.4* | 13 | 4 | 0.18 | 2 | -0.063 | -27 | ?
Cn1c(=O)oc2cc(S(=O)(=O)N3CCCC(C(=O)NCCN4CCOCC4)C3)ccc21 (centres undefined) | 1.2 | nt | -3 | -0.85 | 9 | -1.2 | nt | nt
O=C(O)C1CCC(=O)N1C1CCCC1 (centres undefined) | 5* | nt | 5 | 0.75 | 3 | -0.54 | -29* | ?
CC(C)OC(=O)c1cn(-c2ccccc2)nc1-c1ccco1 | 4.4* | nt | -8 | -1.1 | 20 | 1.6 | -16 | -40
O=C(CCCN1C(=O)c2ccccc2C1=O)Nc1ccccc1C(=O)N1CCOCC1 | 2.3* | 31 | 6 | 0.68 | -7 | -0.21 | -19 | -31
CC(Sc1nc(N2CCOCC2)nc(N2CCOCC2)n1)C(=O)Nc1ccccc1 (centres undefined) | 0.21 | nt | nt | 1.3 | 13 | 0.48 | nt | nt
O=C(CCc1ccccc1)Nc1nnc(-c2cccs2)o1 | 0.092 | nt | 12 | -0.67 | 2 | -0.99 | nt | nt
COc1ccc(-n2ncc3c(NC(C)C)ncnc32)cc1 | 0.23 | -6 | -3 | -0.89 | -16 | -4 | nt | nt
CCN1CCN(Cc2ccc(OC)c(OCc3ccccc3)c2)CC1 | 1.2 | nt | -2 | 1 | 20 | -0.12 | nt | nt
Cc1nc2c(C(=O)NCc3ccco3)cnn2c(C)c1Cc1ccc(F)cc1Cl | 0.5 | -25 | -2 | -0.16 | -1 | 0.97 | nt | nt
